Screening results as filed in PubChem BioAssay.
The sample as a whole holds a higher share of hits than the screen did.
G6PDH CS = L. mesenteroides G6PDH inhibitors, counter-screen for G6PDH-coupled screening assays, biochemical, Leuconostoc mesenteroides enzyme; glucose-6-phosphate dehydrogenase [Leuconostoc mesenteroides]; inhibition, % at 5 µM; 200,000 tested, 0.12% active; Purified L. mesenteroides G6PDH, diaphorase/resazurin coupled fluorescence, 45 min
PfG6PD inh = PfG6PD enzyme inhibitors, primary screen, biochemical, fluorescence intensity, uHTS; PfGluPho enzyme, NADPH resazurin-diaphorase fluorescence; inhibition, % at 20 µM; 350,000 tested, 0.78% active;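 active means inhibition reaching at least a set limit at 20 µM in the primary screen, cut at about 59% in these data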;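 further: 0% = DMSO wells with substrate and 100% = DMSO wells lacking glucose-6-phosphate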
DTT redox prof = compounds producing H2O2 with reducing agent – biochemical, NIH compound library profiling, artefact control for MLSCN library redox annotation, primary screen | DTT-dependent redox cycling H2O2, phenol red/HRP absorbance; 100% = 100 µM peroxide control, 0% = buffer | activation, % at 10 µM | AID 878, 2007 | 200,000 tested, 0.03% active;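 active means activation of at least 50% relative to the plate's high and low controls in the primary single-dose screen; inactive means activation below 50%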;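 further: compound incubated with DTT at 0.8 mM final as the reducing agent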
Lmaj promast = Leishmania major promastigote growth inhibition, primary screen; Leishmania major promastigotes, resazurin fluorescence viability; inhibition, % at 10 µM; 200,000 tested, 9% active;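 further: promastigotes grown with compound for 44 hours at 28 °C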
Diaph act CS = compounds boosting diaphorase resazurin reduction – biochemical, uHTS, resorufin fluorescence, counter-screen for diaphorase-coupled primary assays, primary screen | activation factor at 20 µM | 190,000 tested, 0.005% active | Diaphorase/resazurin coupled assay, 16 min; hits give high values; 1 = vehicle wells, 0 = NADH-free wells;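 active means diaphorase activity raised at least twofold by the compound at 20 µM; inactive means activation factor below 2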
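Measured by – red resorufin fluorescence at 544/590 nm excitation/emission · Test system – Clostridium kluyveri diaphorase, purified enzyme · Incubation – reaction time 16 min, room temperature · Buffer or medium – 50 mM HEPES pH 7.4 with 4.542 mM MgCl2, 0.005% Tween 20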
Diaphorase inh = diaphorase inhibitors and chemical oxidizers, primary screen, counter-screen for diaphorase-coupled primary assays, biochemical, uHTS, resorufin fluorescence; diaphorase resazurin-to-resorufin fluorescence, NADH, 16 min; bacterial (C. kluyveri) enzyme, not human; inhibition, % at 20 µM; 190,000 tested, 0.69% active; AID 1217, 2008;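 active means primary screen inhibition at 20 µM above a set limit, cut at about 50% in these data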;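 further: plate controls were DMSO with full reaction for no effect and wells lacking NADH for full effect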
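Assay system: diaphorase enzyme from Clostridium kluyveri; Input: enzyme working solution with 0.14 U/mL diaphorase; Timing: 16 min at room temperature; Technique: resorufin fluorescence, excitation 544 nm, emission 590 nm; Benchmarks: positive control minus NADH, DMSO neutral control.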
Numbers without * were called inactive; . = not tested or not shown. Unless noted, no stated cut-off is given here; in the data, active means inhibition above about 50%; inactive means the rest.

SMILES | G6PDH CS | PfG6PD inh | DTT redox prof | Lmaj promast | Diaph act CS | Diaphorase inh
O=C1C(NS(=O)(=O)c2ccc(Cl)cc2)=C(N2CCCCC2)C(=O)c2ccccc21 | 1 | 17 | 1 | 89* | 0.7 | 26
C=CCn1c(C)cc(C(=O)CSc2nc3ccccc3[nH]2)c1C | 2 | 7 | -4 | 70* | 0.8 | 20
CCCN1CCC(NC(=O)Nc2cc(Cl)ccc2OC)CC1 | -1 | 1 | 0 | 7 | 0.9 | 6
CCOc1ccc(C(=O)Nc2cc(-c3nc4ccccc4[nH]3)ccc2C)cc1[N+](=O)[O-] | 9 | 11 | 3 | 36 | 0.9 | 8
Cc1[nH]c2ccccc2c1C(O)CN1CCN(c2cccc(C(F)(F)F)c2)CC1 (centres undefined) | 2 | 13 | 2 | 60* | 0.9 | 7
Cc1ccc(-n2nc(C)c(NC(=O)CCl)c2C)cc1 | -2 | -10 | 0 | 27 | 1 | 3
COc1cc(OC)cc(C(=O)NNC(=O)CCNC(=O)c2ccc(Br)cc2)c1 | . | -5 | . | . | . | .
COc1ccc(N2CCN(C(c3nnnn3CCc3ccccc3)C(C)C)CC2)cc1 (centres undefined) | 4 | 10 | 0 | 89* | 0.7 | 29
CCN1CCN(CC(O)COc2ccc(C)c(C)c2)CC1 (centres undefined) | 3 | -10 | -3 | 84* | 0.7 | 26
Cc1cc2c(cc1C)NC(c1nc3ccccc3[nH]1)C1=C(CC(C)(C)CC1=O)N2 (centres undefined) | 1 | -8 | 2 | 91* | 0.9 | 6
Cc1ccc(C)c2nc3sc(C(=O)N4CCOCC4)c(N)c3cc12 | 14 | 44 | 0 | 7 | 0.6 | 40
COCC(=O)Nc1nnc(COc2ccc(Cl)cc2)s1 | -1 | -14 | 0 | -3 | 1.1 | -6
CCN(C[C@H]1N[C@@](C)(C(=O)OC)[C@H]2C(=O)N(Cc3ccccc3)C(=O)[C@@H]12)S(=O)(=O)c1ccc(OC)cc1 | . | -4 | . | . | . | .
O=C(Nc1cccc(NC(=O)c2ccc(-c3cccc(Br)c3)o2)c1)c1ccco1 | 18 | 12 | 2 | 60* | 0.9 | 12
COC(=O)C(C)N(C(=O)c1ccc(Cl)cc1)c1c(C)cccc1C (centres undefined) | 15 | 13 | 0 | 87* | 0.9 | 7
Cn1c(CCN2CCCCC2)nc2cc(NS(=O)(=O)c3ccc(Cl)cc3)ccc21 | 13 | -6 | . | . | 0.9 | 6
O=C(NNC(=S)NC(=O)c1ccc(Br)cc1)c1cccc([N+](=O)[O-])c1 | . | -18 | . | . | . | .
COc1ccc(C(=O)Nc2ccc(C)cc2C(=O)c2ccccc2)cc1 | -11 | -1 | 0 | 99* | 0.8 | 18
CCSc1nc(-c2cccnc2)ccc1C#N | 0 | 18 | 0 | 77* | 0.8 | 16
O=C(C1=C[C@@H](c2csc3ccccc23)C[C@@H](OCc2ccc(CO)cc2)O1)N1CCN(Cc2ccc3c(c2)OCO3)CC1 | 10 | 26 | 4 | 73* | 0.8 | 25
CC(C)CC(C(=O)OCC(=O)c1c(N)n(C)c(=O)n(C)c1=O)N1C(=O)c2ccccc2C1=O (centres undefined) | 2 | 8 | . | 57* | 0.8 | 23
Cc1ccn2cc(-c3cccc(NC(=O)c4ccccc4)c3)nc2c1 | 2 | 16 | 0 | 72* | 0.9 | 5
NS(=O)(=O)c1ccc(CCNC(=O)c2ccccc2F)cc1 | 1 | -4 | 0 | 0 | 0.9 | 11
CN(CCC#N)C(=O)CC(Cc1ccccc1)C1CCOC(C)(C)C1 (centres undefined) | . | -20 | . | . | . | .
Cc1ccc(C(C(=O)NC2CCCCC2)N(Cc2ccco2)C(=O)Cn2cnc3ccccc32)cc1 (centres undefined) | 2 | 3 | 1 | 60* | 0.9 | 12
SMILES | G6PDH CS | PfG6PD inh | DTT redox prof | Lmaj promast | Diaph act CS | Diaphorase inh
O=S(=O)(NC1CCCC1)c1ccc(S(=O)(=O)N2CCCN(Cc3ccccc3)C2)cc1 | -3 | 9 | 2 | 84* | 0.6 | 38
COc1ccc(N(S(=O)(=O)c2ccccc2)S(=O)(=O)c2ccccc2)c(N)c1 | . | 19 | . | . | . | .
O=C(Nc1cc(C(F)(F)F)ccc1-n1cncn1)c1ccc(-c2ccccc2)cc1 | -1 | -5 | 0 | 90* | 0.9 | 8
NC(=O)/C(=C\c1ccccc1)NC(=O)/C=C/c1ccccc1 | 1 | 2 | 0 | -8 | 1.1 | -7
CCOc1ccc(C(O)C(CN2CCOCC2)c2ccccc2)cc1 (centres undefined) | 8 | 9 | 1 | 84* | 1 | -4
COc1cc(C)ccc1OCCOCCOc1ccccc1[N+](=O)[O-] | -3 | -2 | 0 | 31 | 0.9 | 10
COc1ccc(-c2nc(-c3ccccc3)c(-c3cc([N+](=O)[O-])ccc3C)[nH]2)cc1O | 6 | 47 | 0 | 32 | 0.7 | 29
COc1cc(OC)cc(C(=O)NCc2nc(-c3ccccc3)no2)c1 | -4 | -24 | 3 | 68* | 0.9 | 11
